Key:
Assay type in all cases: functional, Mesocricetus auratus
Syrian golden hamster [1] = experiment: Protective activity against histamine-induced increase in macromolecular permeability in po dosed golden hamster cheek pouch administered 30 mins before induction of anesthesia
How it was run: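 Oral gavage to male hamsters 30 min before anesthesia induction. Permeability increase was induced by topical histamine on the cheek pouch and read as leakage sites per unit area (leaks/cm²) by intravital microscopy.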

Syrian golden hamster [2] = experiment: Protective activity against ischemia/reperfusion-induced increase in macromolecular permeability in po dosed golden hamster cheek pouch administered 30 mins before induction of anesthesia
How it was run: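 Male hamsters, dosed by gavage 30 min before anesthesia induction. The cheek pouch was made totally ischemic for 30 min with a syringe-inflated rubber tourniquet until blood flow ceased. Macromolecular leakage sites per cm² were counted by intravital microscopy 10 min after reperfusion onset and expressed as percentage protection relative to controls.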

Syrian golden hamster [3] = experiment: Protective activity against ischemia/reperfusion-induced increase in macromolecular permeability in iv dosed golden hamster cheek pouch administered 10 mins before onset of reperfusion
How it was run: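 Male hamster cheek pouch under intravital microscopy; compound given intravenously 10 min before reperfusion onset. Total ischemia of 30 min was produced by a soft rubber tourniquet, pressurized by syringe until flow stopped. Leakage sites (leaks/cm²) were counted 10 min after reperfusion onset and converted to percentage protection against untreated controls.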

Syrian golden hamster [4] = experiment: Protective activity against ischemia/reperfusion-induced increase in macromolecular permeability in po dosed golden hamster cheek pouch administered for 10 days
Syrian golden hamster [5] = experiment: Protective activity against histamine-induced increase in macromolecular permeability in po dosed golden hamster cheek pouch administered for 10 days

| SMILES | Activity (Syrian golden hamster [1]) [%] | Activity (Syrian golden hamster [2]) [%] | Activity (Syrian golden hamster [3]) [%] | Activity (Syrian golden hamster [4]) [%] | Activity (Syrian golden hamster [5]) [%] |
| --- | --- | --- | --- | --- | --- |
| CNO | 11 | 23 | 33 |  |  |
| COc1cc(/C=[N+](\[O-])C(C)(C)C)ccc1OCc1ccccc1 | 32 | 68 | 36 |  |  |
| Cc1ccc(/C=[N+](\[O-])C(C)(C)C)cc1 |  | 14 | 55 |  |  |
| C/[N+]([O-])=C/c1cccc(Oc2ccccc2)c1 | 13 | 46 | 61 |  |  |
| Cc1ccc(/C=[N+](/C)[O-])cc1 |  | 24 | 21 |  |  |
| CC(C)(C)/[N+]([O-])=C/c1ccc(Cl)cc1 |  | 63 | 53 |  |  |
| CC(C)(C)/[N+]([O-])=C/c1cccc(Oc2ccccc2)c1 |  | 12 | 18 |  |  |
| C/[N+]([O-])=C/c1ccc(Cl)cc1 | 29 | 31 | 27 |  |  |
| C/[N+]([O-])=C/c1ccco1 | 32 | 15 | 59 |  |  |
| CC(C)(C)NO | 40 | 10 | 7 |  |  |
| C/[N+]([O-])=C/c1ccc2c(c1)OCO2 | 42 | 3 | 50 |  |  |
| COc1cc(/C=[N+](/C)[O-])ccc1OCc1ccccc1 | 15 | 72 | 51 |  |  |
| CC(C)(C)/[N+]([O-])=C/c1ccc2c(c1)OCO2 |  | 65 | 38 |  |  |
| Cc1c(C)c2c(c(C)c1O)CC[C@@](C)(CCC[C@H](C)CCC[C@H](C)CCCC(C)C)O2 [ALPHA-TOCOPHEROL] |  |  |  | 50 | 40 |

Source: ChEMBL document CHEMBL1151916, “N-tert-butyl and N-methyl nitrones derived from aromatic aldehydes inhibit macromolecular permeability increase induced by ischemia/reperfusion in hamsters” (2009)
